Assay results: ChEMBL document CHEMBL4513216, “Probing the Open Global Health Chemical Diversity Library for Multistage-Active Starting Points for Next-Generation Antimalarials” (ACS Infect Dis, 2020)

Assay: Toxicity liver stage against HepG2, at 10uM
Format: cell-based
Design: test concentration 10 uM, cell line HepG2-A16-CD81EGFP
Details: human, HepG2-A16-CD81EGFP cells; read-out: INHIBITION
Summary of the method: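 Uninfected HepG2-A16-CD81EGFP cells, 3 × 10^3 per well, 1536-well, plated on prespotted compound at 10 μM final, parasite-free screening media added to match infected plates; puromycin 10 μM positive, DMSO 0.5% negative; run in parallel with 48 h PbLuc assay at 37 °C, 5% CO2; viability by CellTiter-Glo luminescence, normalized to controls.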

Structure (SMILES) | cytotoxicity at 10 µM [%]
CNC(=O)c1cccc(NC(=O)Cn2nc(-c3cccs3)oc2=O)c1 | -8.28
Cn1c(=O)oc2ccc(S(=O)(=O)N3CCC(c4ccccc4)C3)cc21 (stereo not given) | 5.43
Cc1nn(C)c(N2CCOCC2)c1CNCc1ccnn1C | -1.66
Cc1nnc2n1CCN(C(=O)c1cc3cc(F)ccc3[nH]1)C2 | 3.28
O=S(=O)(Cc1ccc(Br)cc1)NCCO | 6.73
CCCOc1cccc(CNC(=O)CN2CCN(C)CC2C)c1 (stereo not given) | -7.57
Cc1cc(C(F)(F)F)nc(CNC(=O)CCC2CCCN(C)C2)n1 (stereo not given) | -53.9
CC1(C)CNC(=O)c2nc(CCCN3CCCC3)[nH]c2C1 | -12.4
COc1ccccc1-n1nc(-c2ccco2)n(CC(N)=O)c1=O | 0.5
Cc1ccnc(NC(=O)c2ccc(Cl)o2)c1 | 4.14
CC(O)CN1CCN(C(=O)c2cnn(-c3ccc(Cl)cc3)c2)CC1 (stereo not given) | -10.3
CN1CCN(C(=O)c2cnsn2)c2cc(F)ccc21 | -9.03
CCCc1cc(NCc2ccc(CO)cc2)n2nccc2n1 | -14.1
Cc1cnn(CCNCC(O)c2ccc(F)c(F)c2)c1 (stereo not given) | -0.796
CC(NC(=O)NCCCn1cccn1)c1ccncc1 (stereo not given) | 15.3
CC(C)COC1CC2(CCN(Cc3nccn3C)CC2)C1 | -158
N#Cc1cccc(C(=O)N2C[C@@H]3CC[C@H]2CN(C(=O)C2CCC2)C3)c1 | -2.5
Cc1nc(C)c(CN2CCOC[C@H](Oc3ccccc3)C2)s1 | 7.53
COCC(=O)Nc1ccc(-c2noc([C@@H]3CCCN3C)n2)cn1 | 6.65
CCOc1ccc(NS(=O)(=O)c2cc(C)c(C(=O)O)s2)cc1F | -3.24
Cc1nn(-c2cc(Cl)cc(Cl)c2)c(C)c1CCC(=O)O | 3.8
CC(C)c1nc(C2CCCN2CC(=O)N2CCNC2=O)no1 (stereo not given) | -8.96

Structure (SMILES) | cytotoxicity at 10 µM [%]
CCC1CN(CC(=O)NCCN(CC)CC)c2ccccc2S1 (stereo not given) | -1.23
CC(C)c1nc(C2CCCN2c2ccnc(C3CCCC3)n2)no1 (stereo not given) | 28.5
CS(=O)(=O)N1CCC2(CC1)CC(CC(=O)NCC1CC1)c1ccccc12 (stereo not given) | 7.65
Cc1cc2nc(CO[C@H]3CN(C4CCN(C)CC4)C[C@H]3F)[nH]c2cc1C | -11.6
CCCn1nc(C)c(C(=O)N[C@@H]2CC[C@@H](N3CCCC3)[C@@H]2O)c1C | -4.79
COc1c(C2CCCN2C(=O)c2ccc(C#N)c(C)n2)c(C)nn1C (stereo not given) | -8.45
OC1(Cn2ccc3ccncc32)CCN(Cc2ccccn2)CC1 | 2.42
CCc1cc(NCc2cc3n(n2)CCCN(S(C)(=O)=O)C3)nc(C)n1 | -1.52
Cn1cc(C[C@H]2[C@H](O)CCN2C(=O)C2CCOCC2)cn1 | 13
CCn1ccnc1CN1CCN(CC(O)Cn2cccn2)CC1 (stereo not given) | -5.97
CCN(CC(=O)Nc1cc(C(C)(C)C)no1)Cc1ccc(Cl)s1 | 6.13
Cc1ccc(Nc2c(C#N)c(=O)n(C)c(=O)n2C)cc1F | -4.99
O=C(c1ccco1)N1CC[C@@H]2O[C@@H](COCC3CCOCC3)CC[C@@H]21 | 1.95
CC(C)(C)c1n[nH]c(C2CN(C(=O)c3cc(C4CC4)[nH]n3)CCO2)n1 (stereo not given) | -7.2
Cc1cc(NC(=O)N2CCN(c3nc(C)c(C)s3)CC2)no1 | 3.04
CN(CCCNC(=O)Nc1ccc(C#N)cc1)CC(F)(F)F | -3
COCCN(C)C[C@@H]1CCC[C@@H]2CN(c3ncccn3)C[C@@H]21 | 4.79
Cc1ccc(C(=O)N2CCSCC2)cc1NC(=O)NCC1CCC1 | 3.07
CCn1ncc2c1C(COCC1CC1)N(Cc1c(C)noc1C)CC2 (stereo not given) | 12.3
COCCNC(=O)[C@H]1CN(Cc2csc(C)n2)C[C@H]2OCC[C@@H]12 | 9.9
CCOCCn1c(=O)n(Cc2ccc(F)cc2)c2ncc(C(=O)O)cc21 | 0.902
Cc1[nH]c2c(C)ccc(C)c2c1CC(=O)NCc1csc(N(C)C)n1 | -6.65

Structure (SMILES) | cytotoxicity at 10 µM [%]
NC(=O)CSCCC(=O)NCC1CC1 | 6.2
O=C(O)c1csc(S(=O)(=O)Nc2cccc(OC(F)F)c2)c1 | -2.63
Cn1ccnc1CCNS(=O)(=O)c1cccnc1 | 10.7
CCc1nn(C)c(Cl)c1CN1CCC2(C1)CN(C)C(=O)O2 (stereo not given) | 1.95
CN(C)C(=O)Cn1cc(C(=O)NCCc2cccc(Cl)c2Cl)nn1 | -1.42
CC(=O)NC1CCCN(C(=O)NCCOc2ccc3c(c2)OCO3)C1 (stereo not given) | -31
CCNc1cc2c(nn1)CCN(C(=O)c1cc(C)n(C3CC3)c1C)C2 | -0.282
CN(Cc1n[nH]c(=O)n1Cc1cccs1)S(C)(=O)=O | -4.2
COCCN1CCC(C(=O)N(C)Cc2cccc(Cl)c2)C1 (stereo not given) | -28.6
CC(=O)N1CCC(NC(=O)NCc2ncc(-c3ccccc3)o2)CC1 | -44.7
CCc1nc(C2CCCN(C(=O)c3cccc(Cl)c3)C2)no1 (stereo not given) | -7.55
CC(C)c1nsc(N2CCS(=O)(=O)CC2)n1 | -2.41
CCSc1ccccc1C(=O)NCC1CCN(Cc2ccsc2)CC1 | -8.44
CN(C)c1cc(NCc2cnc3n2CCN(CC2CC2)CC3)ncn1 | -2.57
O=C1CN(Cc2ccc(-c3ccccc3C(=O)O)cc2)CCN1 | -1.88
COc1ccccc1CN1C[C@@H](F)[C@@H](OCc2nc3ncccc3[nH]2)C1 | 6.96
O=C1OCCC1N1CCN(c2ccccn2)CC1 (stereo not given) | 7.37
Cc1noc(C)c1CC(=O)N1CCCN(Cc2cscn2)CC1 | 2.45
CNC(=O)c1ccc2c(c1)C1(CCN(CC3CC3)CC1)C(=O)N2 | -0.843
Cc1nnc(C(C)N2CCCN(Cc3ccc(F)cc3)CC2)o1 (stereo not given) | -4.92
CCNC(=O)C1CN(Cc2c(-c3cc(C)on3)nn(C)c2Cl)CCO1 (stereo not given) | -4.37
Cc1nc(C(=O)NS(=O)(=O)c2cccc(C#N)c2)cs1 | -1.95

Structure (SMILES) | cytotoxicity at 10 µM [%]
c1ccc(-c2noc(CN3CCC(c4ccn[nH]4)CC3)n2)cc1 | -1.19
CC(NC(=O)N(C)Cc1cnn(C)c1)c1nncn1C (stereo not given) | -3.03
Cc1cccc(-n2c(C)cc(C(=O)N3CCn4c(C)nnc4C3)c2C)c1 | -4.86
COc1ccc(CCC(=O)N(C(C)C)C2CCOCC2)cc1 | -11.8
CCN1CCN(c2ccc(CNC(=O)c3ccc(Cl)o3)cn2)CC1 | -0.433
CC[C@H](C)[C@H](NC(=O)Cc1csc(-c2cccc(Cl)c2)n1)C(=O)O | -7.48
CC(C)c1ncc2c(n1)CN(Cc1nc(Cc3ccccc3)no1)CC2 | -14.6
N[C@@H]1c2ccccc2C2(CCN(c3ccc(C(F)(F)F)cn3)CC2)[C@H]1O | -5.78
CC(C)(C)c1nccc(N2CCCCC2CNS(C)(=O)=O)n1 (stereo not given) | -2.84
COc1c(F)cc(-c2cn(CCn3c(C)cc(C)nc3=O)nn2)cc1Cl | -1.72
Cn1cc(CC(CNC(=O)Nc2cccc(Cl)c2)C(N)=O)cn1 (stereo not given) | -15.5
O=C1NC2(CCCN(C(=O)CCn3cncn3)C2)Oc2ccccc21 (stereo not given) | 3.08
CC(C)(C)NS(=O)(=O)c1cc(NC(=O)C2CC2)ccc1F | -10.6
COc1ccccc1CC1CCCN(C(=O)c2n[nH]c3c2CCC3)C1 (stereo not given) | 13.3
Cc1cc(CN2CCOC(CN(C)c3cccnn3)C2)no1 (stereo not given) | 8.23
CCN(CC)Cc1cc(C(=O)N2CCC3(CCN(C)CC3)C2)c(C)o1 | 4.92
Cc1nc(NCc2nccn2C)cc(C2COCCN2)n1 (stereo not given) | 5.32
O=C(NCc1ccccc1F)NC1CCCN(c2ncccn2)C1 (stereo not given) | 7.81
CC(=O)NC1CCCN(C(=O)Nc2cnc3c(cnn3C(C)C)c2)C1 (stereo not given) | -4.67
O=C(NC[C@H]1C[C@@H]2CCN1C[C@@H]2CN1CCCCC1)Nc1ccccc1 | 10
O=C(CN1C[C@@H]2CC[C@H]1CN(Cc1ccccn1)C2)Nc1ccccc1 | -5.92
CCOc1cccnc1C(=O)N1CC=C(c2ccc(O)cc2)CC1 | -1.66

Structure (SMILES) | cytotoxicity at 10 µM [%]
Cc1ccc(-c2cc(N)c(=O)n(C(C)C(N)=O)n2)o1 (stereo not given) | -1.89
CC(C)c1n[nH]c(C2CN(C(=O)c3cc(C(N)=O)cs3)CCO2)n1 (stereo not given) | 1.17
Cc1cc(CN(C)CCN(C)c2ccccc2)no1 | -4.65
COc1ccc(CNC(C)Cn2cccn2)c(OC)c1OC (stereo not given) | -8.17
CC(NCc1cnc(C2CCC2)s1)c1ccccc1-n1cccn1 (stereo not given) | 0.33
Cn1ncnc1NCc1ccc(Cl)cc1 | -4.43
CCn1ccnc1CNCC1CCN(CC(O)c2ccccc2)CC1 (stereo not given) | -12.8
CC(C)N1CCCC(C(=O)N2CCN(c3cccc(C(=O)O)c3)CC2)C1 (stereo not given) | 9.45
COc1cc(C)c(C(C)NC(=O)NCCCn2cncn2)cc1OC (stereo not given) | -16.2
c1csc(CN2CC[C@H]3C[C@H](c4ccncn4)O[C@@H]3C2)c1 | 1.17
O=C(CN1CCCC1Cn1cncn1)NCCOc1cccc(F)c1 (stereo not given) | -3.24
CCc1ncc2c(n1)CN(C(=O)COC)C2 | -19.4
OCCOCc1n[nH]c2c1CN(Cc1ccco1)C2 | 6.71
CCc1nc(C2CCCN2C(=O)Cc2cccs2)no1 (stereo not given) | -7.85
O=C(NCCC1=CCCCC1)c1[nH]nc2c1CCCC2 | -80.4
CN(C)C(C(=O)N1CCN(CCn2cccc2)CC1)c1ccc(F)cc1 (stereo not given) | -14.9
CC(C)N1CCCN(c2nc(-c3cccnc3)nc3c2cnn3C)CC1 | 28.2
O=S(=O)(c1ccc(-c2cnco2)cc1)N1CCCC(O)(CO)CC1 (stereo not given) | 1.72
O=C(NCCn1cc(Cl)cn1)C1CCN(C(=O)C2CC2)CC1 | -50.5
Cn1cc(CN2CCC3(CCC(C(=O)NCC4CC4)C3)CC2)cn1 (stereo not given) | 3.47
Cc1ccsc1CNC(=O)c1ccc(N2CCNC2=O)cc1 | 1.79
O=C1[C@H]2CN(Cc3ccccn3)C[C@H]2CN1c1ccsc1 | -73.2
